Source: ChEMBL document CHEMBL1151690, “The design, synthesis, and anti-tumor mechanism study of N-phosphoryl amino acid modified resveratrol analogues” (Bioorg Med Chem, 2008)
Activity calls are given as the source filed them. The calls are words filed in the database; no cut-off is given here.

Columns and labels:
[1] = (§1) Antiproliferative activity against human CNE2 cells after 72 hrs by MTT assay; type: functional, cell-based; conditions: CNE-2, 72 h
Procedure, shortened: (§2)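 MTT assay. Cells were grown in DMEM with 10% FBS, penicillin and streptomycin at 37 °C in 5% CO2, seeded in 96-well plates and exposed to compounds at 0.5–100 μM for 72 h. They were then given MTT (5 mg/ml) for 4 h, the formazan was dissolved in DMSO and A595 was read. IC50 is the mean ± SEM of three experiments.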

[2] = Antiproliferative activity against human CNE1 cells after 72 hrs by MTT assay; type: functional, cell-based; conditions: CNE; procedure, shortened: as §2
CNE-2 [3] = test: as §1; type: functional, cell-based; procedure, shortened: as §2
K562 = test: Antiproliferative activity against human K-562 cells after 72 hrs by MTT assay; type: functional, cell-based; conditions: K562, 72 h
Procedure, shortened: (§3)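 IC50 from 72 h of compound treatment, reported as the mean ± SEM of three experiments, with significance set at P < 0.05.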

[4] = Cell cycle arrest in human CNE2 cells assessed as accumulation at sub-G0-G1 phase visualized by propidium iodide staining at 50 uM after 24 hrs by flow cytometry; type: functional, cell-based; conditions: CNE-2
Procedure, shortened: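 CNE-2 cells were treated at 50 μM for 24 h, stained with propidium iodide and analysed by flow cytometry of DNA-content histograms. Apoptotic events were scored as the sub-G0–G1 population, and the cell-cycle phase distribution was also recorded.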

HeLa = test: Antiproliferative activity against human HeLa cells after 72 hrs by MTT assay; type: functional, cell-based; procedure, shortened: as §3
CNE-2 [5] = test: Induction of apoptosis in human CNE2 cells assessed as DNA fragmentation at 50 uM after 24 hrs by agarose gel electrophoresis; type: functional, cell-based
Procedure, shortened: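 CNE-2 cells were treated at 50 μM for 24 h, with untreated cells as control. DNA was obtained by standard digestion and organic extraction, run on a 2% agarose gel and stained with ethidium bromide to detect ladders.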

CNE-2 [6] = test: Induction of apoptosis in human CNE2 cells assessed as caspase 3-mediated PARP cleavage at 50 uM after 24 hrs by enhanced chemiluminescence detection; type: functional, cell-based
Procedure, shortened: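 CNE-2 cells were treated at 50 μM for 24 h and lysed on ice for 30 min in Tris/EDTA/NaCl/SDS/Triton/deoxycholate/PMSF buffer. Cytosolic protein (25 μg, 15,000g supernatant) was run on 12% SDS-PAGE and blotted to nitrocellulose. Blots were probed with anti-PARP (1:1000) in milk block, and the 89 kDa cleaved band was detected by ECL.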

CNE-2 [7] = test: Antiproliferative activity against human CNE2 cells at 9.86 uM by MTT assay; type: functional, cell-based; conditions: TDE = time-dependent effect
Procedure, shortened: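 CNE-2 nasopharyngeal carcinoma cells were grown in DMEM with 10% FBS and penicillin/streptomycin at 37 °C under 5% CO2. Cells were seeded in 96-well plates and exposed to compound at 0.5–100 µM for 24, 48 or 72 h; tabulated values are from 72 h. MTT (5 mg/ml) was added for 4 h, formazan dissolved in DMSO, A595 read. IC50 reported as mean ± SEM, three experiments.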

CNE-2 [8] = test: Antiproliferative activity against human CNE2 cells at 5.19 uM by MTT assay; type: functional, cell-based; conditions: TDE = time-dependent effect
CNE-2 [9] = test: Antiproliferative activity against human CNE2 cells at 5.06 uM by MTT assay; type: functional, cell-based; conditions: TDE = time-dependent effect
CNE-2 [10] = test: Induction of apoptosis in human CNE2 cells assessed as early stage apoptotic cell count at 5 uM after 24 hrs by Annexin-V-FITC/PI binding assay; type: functional
Procedure, shortened: (§4)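 CNE-2 cells were treated at 5, 10, 25 or 50 μM for 24 h, collected, washed in ice-cold PBS, stained with Annexin-V-FITC and PI, and analysed by flow cytometry. Annexin-V+/PI− cells were counted as early apoptotic and double-positive cells as late apoptotic.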

CNE-2 [11] = test: Induction of apoptosis in human CNE2 cells assessed as early stage apoptotic cell count at 25 uM after 24 hrs by Annexin-V-FITC/PI binding assay; type: functional; procedure, shortened: as §4
CNE-2 [12] = test: Induction of apoptosis in human CNE2 cells assessed as early stage apoptotic cell count at 50 uM after 24 hrs by Annexin-V-FITC/PI binding assay; type: functional; procedure, shortened: as §4
CNE-2 [13] = test: Induction of apoptosis in human CNE2 cells assessed as increase in caspase 9 activity at 50 uM upto 24 hrs; type: functional, cell-based
Procedure, shortened: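 CNE-2 cells were treated at 50 μM for 0, 2, 4, 8, 14 and 24 h, trypsinized, PBS-washed and lysed on ice for 15 min. Lysates were spun at 20,000g at 4 °C, and 0.1 mg protein (Bradford) was incubated with Ac-LEHD-pNA for 2 h at 37 °C. pNA release was recorded at A405.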

CNE-2 [14] = test: Induction of apoptosis in human CNE2 cells assessed as late stage apoptotic cell count at 5 uM after 24 hrs by Annexin-V-FITC/PI binding assay; type: functional; procedure, shortened: as §4
CNE-2 [15] = test: Induction of apoptosis in human CNE2 cells assessed as late stage apoptotic cell count at 50 uM after 24 hrs by Annexin-V-FITC/PI binding assay; type: functional; procedure, shortened: as §4
CNE-2 [16] = test: Induction of apoptosis in human CNE2 cells assessed as late stage apoptotic cell count at 25 uM after 24 hrs by Annexin-V-FITC/PI binding assay; type: functional; procedure, shortened: as §4
CNE-2 [17] = test: Antiproliferative activity against human CNE2 cells at 3.45 uM by MTT assay; type: functional, cell-based; conditions: TDE = time-dependent effect
CNE-2 [18] = test: Induction of apoptosis in human CNE2 cells assessed as early stage apoptotic cell count at 10 uM after 24 hrs by Annexin-V-FITC/PI binding assay; type: functional; procedure, shortened: as §4
CNE-2 [19] = test: Induction of apoptosis in human CNE2 cells assessed as intracellular ROS production visualized by DCFH-DA after 30 hrs by FACS analysis; type: functional, cell-based
Procedure, shortened: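 CNE-2 cells were treated at 50 μM for 0–30 h (0, 2, 4, 6, 8, 13, 19, 24, 30 h), trypsinized, centrifuged and PBS-washed. They were loaded with DCFH-DA (10 μM) at 37 °C for 30 min, and the percentage of cells with higher DCF fluorescence was measured by FACS.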

CNE-2 [20] = test: Induction of apoptosis in human CNE2 cells assessed as late stage apoptotic cell count at 10 uM after 24 hrs by Annexin-V-FITC/PI binding assay; type: functional; procedure, shortened: as §4

Nc1ccc(/C=C/c2ccccc2)cc1 [(E)-4-STYRYLANILINE]
IC50 [1]: 98.7 µM | IC50 [2]: 54.5 µM

COc1cc(/C=C/c2ccc(NC(=O)CNP(=O)(OC(C)C)OC(C)C)cc2)cc(OC)c1
IC50 [1]: 7.12 µM | IC50 [2]: 8.91 µM

COc1cc(/C=C/c2ccc(NC(=O)CCCNP(=O)(OC(C)C)OC(C)C)cc2)cc(OC)c1
IC50 [1]: 15.2 µM | IC50 [2]: 12.3 µM

COc1cc(/C=C/c2ccc(NC(=O)CCNP(=O)(OC(C)C)OC(C)C)cc2)cc(OC)c1
IC50 [1]: 8.19 µM | IC50 [2]: 10.1 µM

COc1cc(/C=C/c2ccc(NC(=O)[C@@H]3CCCN3P(=O)(OC(C)C)OC(C)C)cc2)cc(OC)c1
IC50 [1]: 9.86 µM | Activity (CNE-2 [3]): Dose-dependent effect | IC50 (K562): 9.15 µM | Activity [4]: 32.1% | IC50 [2]: 8.11 µM | IC50 (HeLa): 9.53 µM | Activity (CNE-2 [5]): Active | Activity (CNE-2 [6]): Active | Activity (CNE-2 [7]): tde

CC(C)C[C@H](NP(=O)(OC(C)C)OC(C)C)C(=O)Nc1ccc(/C=C/c2ccccc2)cc1
IC50 [1]: 65.6 µM | IC50 [2]: 54.3 µM

COc1cc(/C=C/c2ccc(NC(=O)[C@H](Cc3ccccc3)NP(=O)(OC(C)C)OC(C)C)cc2)cc(OC)c1
IC50 [1]: 9.83 µM | IC50 [2]: 43.4 µM

CC(C)OP(=O)(NCCCCC(=O)Nc1ccc(/C=C/c2ccccc2)cc1)OC(C)C
IC50 [1]: 5.19 µM | Activity (CNE-2 [3]): Dose-dependent effect | Activity (CNE-2 [8]): tde | IC50 (K562): 9.58 µM | Activity [4]: 45.3% | IC50 [2]: 6.36 µM | IC50 (HeLa): 9.75 µM | Activity (CNE-2 [5]): Active | Activity (CNE-2 [6]): Active

CC(C)OP(=O)(NCCCC(=O)Nc1ccc(/C=C/c2ccccc2)cc1)OC(C)C
IC50 [1]: 6.47 µM | IC50 [2]: 9.03 µM

CC(C)OP(=O)(N[C@@H](C)C(=O)Nc1ccc(/C=C/c2ccccc2)cc1)OC(C)C
IC50 [1]: 12.8 µM | IC50 [2]: 25.4 µM

Oc1ccc(/C=C/c2cc(O)cc(O)c2)cc1 [RESVERATROL]
IC50 [1]: 52.3 µM | IC50 [2]: 67.6 µM

COc1cc(/C=C/c2ccc(NC(=O)CCCCCNP(=O)(OC(C)C)OC(C)C)cc2)cc(OC)c1
IC50 [1]: 5.06 µM | Activity (CNE-2 [3]): Dose-dependent effect | IC50 (K562): 6.89 µM | Activity [4]: 57% | IC50 [2]: 6.37 µM | IC50 (HeLa): 6.41 µM | Activity (CNE-2 [5]): Active | Activity (CNE-2 [6]): Active | Activity (CNE-2 [9]): tde

CC(C)OP(=O)(OC(C)C)N1CCC[C@H]1C(=O)Nc1ccc(/C=C/c2ccccc2)cc1
IC50 [1]: 12.2 µM | IC50 [2]: 10.1 µM

CC(C)OP(=O)(NCC(=O)Nc1ccc(/C=C/c2ccccc2)cc1)OC(C)C
IC50 [1]: 7.01 µM | IC50 [2]: 7.5 µM

COc1cc(/C=C/c2ccc(NC(=O)CCCCNP(=O)(OC(C)C)OC(C)C)cc2)cc(OC)c1
Activity (CNE-2 [10]): 6.45% | IC50 [1]: 3.45 µM | Activity (CNE-2 [3]): Dose-dependent effect | Activity (CNE-2 [11]): 21.24% | Activity (CNE-2 [12]): 18.78% | Activity (CNE-2 [13]): Active | Activity (CNE-2 [14]): 9.86% | IC50 (K562): 5.32 µM | Activity [4]: 91.6% | Activity (CNE-2 [15]): 66.79% | IC50 [2]: 5.67 µM | Activity (CNE-2 [16]): 41.12% | IC50 (HeLa): 5.62 µM | Activity (CNE-2 [5]): Active | Activity (CNE-2 [17]): tde | Activity (CNE-2 [18]): 16.24% | Activity (CNE-2 [6]): Active | Activity (CNE-2 [19]): Active | Activity (CNE-2 [20]): 22.51%

CC(C)OP(=O)(N[C@@H](Cc1ccccc1)C(=O)Nc1ccc(/C=C/c2ccccc2)cc1)OC(C)C
IC50 [1]: 92.1 µM | IC50 [2]: 83.7 µM

COc1cc(/C=C/c2ccc(NC(=O)[C@@H](NP(=O)(OC(C)C)OC(C)C)C(C)C)cc2)cc(OC)c1
IC50 [1]: 77.4 µM | IC50 [2]: 116 µM

COc1cc(/C=C/c2ccc(NC(=O)[C@H](CC(C)C)NP(=O)(OC(C)C)OC(C)C)cc2)cc(OC)c1
IC50 [1]: 14.3 µM | IC50 [2]: 55.3 µM

CC(C)OP(=O)(NCCCCCC(=O)Nc1ccc(/C=C/c2ccccc2)cc1)OC(C)C
IC50 [1]: 24.3 µM | IC50 [2]: 8.58 µM

CC(C)OP(=O)(NCCC(=O)Nc1ccc(/C=C/c2ccccc2)cc1)OC(C)C
IC50 [1]: 6.81 µM | IC50 [2]: 29.8 µM

COc1cc(/C=C/c2ccc(NC(=O)[C@H](C)NP(=O)(OC(C)C)OC(C)C)cc2)cc(OC)c1
IC50 [1]: 11.7 µM | IC50 [2]: 29.2 µM

CC(C)OP(=O)(N[C@H](C(=O)Nc1ccc(/C=C/c2ccccc2)cc1)C(C)C)OC(C)C
IC50 [1]: 128 µM | IC50 [2]: 49.3 µM
